Assay results: publication PMC11564230 (Clinical Drug Investigation, 2024)

Assays:
[1] = Clinical single-dose pharmacokinetics of semaglutide in plasma; type: in vivo, human; details: T2DM, single s.c. dose 0.5 mg semaglutide
Outline: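 Same crossover design in T2DM adults: single s.c. dose of 1 mg/mL (243 nmol/mL) product, 6–9 week washout. EDTA plasma drawn pre-dose to 840 h (35 days), kept on ice 10 min, spun 1500g 10 min 4 °C, stored −20 °C. Measured by validated LC-MS/MS. Log-transformed Cmax analysed by linear normal model with treatment, period and participant as fixed effects.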

[2] = Safety in the clinical study; type: in vivo, human; details: for AEs of severity Mild, % / AEs of severity Moderate, % / AEs of severity Severe, % / AEs with outcome Recovered/resolved, % / AEs with outcome Recovering/resolving, % / AEs with relationship to study product Possible, % / AEs with relationship to study product Probable, % / AEs with relationship to study product Unlikely, % / Decreased appetite, % / Gastrointestinal disorders (SOC), % / General disorders and administration site conditions (SOC), % / Headache, % / Metabolism and nutrition disorders (SOC), % / Nausea, % / Nervous system disorders (SOC), % / Serious AEs, % / Vomiting, % / Treatment emergent AEs, %: percent of individuals; for Overall tolerability in the clinical study: T2DM
Outline: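 Adverse events and hypoglycaemia recorded continuously; treatment-emergent if from dosing to 35 days post-dose. Hypoglycaemia was BG-confirmed (BG < 2.8 mmol/L, i.e. PG < 3.1 mmol/L) or severe (needing assistance). Antibody samples taken pre-dose and at days 14, 28 and 35; validated assays. Anti-icodec-positive samples tested for human insulin cross-reactivity. Descriptive statistics.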

[3] = Clinical single-dose pharmacokinetics of insulin icodec in serum; type: in vivo, human; details: T2DM, single s.c. dose 175 U icodec
Outline: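 T2DM adults (18–64 y, metformin ± one OAD, 80–120 kg, HbA1c 6.0–8.5%) in a randomised, double-blind, three-period crossover. Single s.c. dose of 700 U/mL product; washout 6–9 weeks. Serum sampled pre-dose to 840 h, clotted 30 min at RT, spun 1500g 10 min 4 °C, stored −20 °C; validated LOCI. Log Cmax fitted by linear model (treatment, period, participant fixed); tmax descriptive.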

[4] = insulin-naïve T2DM, phase 3 ONWARDS 1 and 3; cited from earlier work
[5] = number of events, treatment emergent

Question: Which “Maximum concentration after single dose (Cmax,SD,Semaglutide), LS mean” value ([1]; plasma, LS mean, N 30/28) does the source give for `CC[C@H](C)[C@H](NC(=O)[C@H](Cc1ccccc1)NC(=O)[C@H](CCC(=O)O)NC(=O)[C@H](CCCCNC(=O)COCCOCCNC(=O)COCCOCCNC(=O)CC[C@H](NC(=O)CCCCCCCCCCCCCCCCC(=O)O)C(=O)O)NC(=O)[C@H](C)NC(=O)[C@H](C)NC(=O)[C@H](CCC(N)=O)NC(=O)CNC(=O)[C@H](CCC(=O)O)NC(=O)[C@H](CC(C)C)NC(=O)[C@H](Cc1ccc(O)cc1)NC(=O)[C@H](CO)NC(=O)[C@H](CO)NC(=O)[C@@H](NC(=O)[C@H](CC(=O)O)NC(=O)[C@H](CO)NC(=O)[C@@H](NC(=O)[C@H](Cc1ccccc1)NC(=O)[C@@H](NC(=O)CNC(=O)[C@H](CCC(=O)O)NC(=O)C(C)(C)NC(=O)[C@@H](N)Cc1cnc[nH]1)[C@@H](C)O)[C@@H](C)O)C(C)C)C(=O)N[C@@H](C)C(=O)N[C@@H](Cc1c[nH]c2ccccc12)C(=O)N[C@@H](CC(C)C)C(=O)N[C@H](C(=O)N[C@@H](CCCNC(=N)N)C(=O)NCC(=O)N[C@@H](CCCNC(=N)N)C(=O)NCC(=O)O)C(C)C` [Semaglutide, semaglutide] here?
Answer: Its value is 8 nM.

Question: What about the “Median time to maximum semaglutide concentration after single dose (tmax,SD,Semaglutide)” value ([1]; median) of the same molecule?
Answer: Its value is 84 h.

Question: What about the “Participants positive for anti-semaglutide antibodies” value ([2]; assessed following IcoSema administration) of the same molecule?
Answer: Its value is “No participants were positive”.

Question: And the “AEs of severity Mild, %” value ([2]; treatment emergent)?
Answer: Its value is “(57.1) %”.

Question: And the “AEs of severity Moderate, %” value ([2]; treatment emergent)?
Answer: The value was “(17.9) %”.

Question: And the “AEs of severity Severe, %” value ([2]; treatment emergent)?
Answer: Its value is “(0.0) %”.

Question: And the “AEs with outcome Recovered/resolved, %” value ([2]; treatment emergent)?
Answer: Its value is “(60.7) %”.

Question: And the “AEs with outcome Recovering/resolving, %” value ([2]; treatment emergent)?
Answer: The value was “(0.0) %”.

Question: What about the “AEs with relationship to study product Possible, %” value ([2]; treatment emergent) of the same molecule?
Answer: The value was “(28.6) %”.

Question: And the “AEs with relationship to study product Probable, %” value ([2]; treatment emergent)?
Answer: Its value is “(42.9) %”.

Question: What about the “AEs with relationship to study product Unlikely, %” value ([2]; treatment emergent) of the same molecule?
Answer: The value was “(21.4) %”.

Question: What about the “Decreased appetite, %” value ([2]; treatment emergent) of the same molecule?
Answer: The value was “(17.9) %”.

Question: What about the “Gastrointestinal disorders (SOC), %” value ([2]; treatment emergent) of the same molecule?
Answer: The value was “(42.9) %”.

Question: And the “General disorders and administration site conditions (SOC), %” value ([2]; treatment emergent)?
Answer: Its value is “(14.3) %”.

Question: And the “Headache, %” value ([2]; treatment emergent)?
Answer: The value was “(7.1) %”.

Question: What about the “Metabolism and nutrition disorders (SOC), %” value ([2]; treatment emergent) of the same molecule?
Answer: The value was “(21.4) %”.

Question: And the “Nausea, %” value ([2]; treatment emergent)?
Answer: Its value is “(21.4) %”.

Question: What about the “Nervous system disorders (SOC), %” value ([2]; treatment emergent) of the same molecule?
Answer: The value was “(17.9) %”.

Question: What about the “Serious AEs, %” value ([2]; treatment emergent) of the same molecule?
Answer: The value was “(0.0) %”.

Question: What about the “Vomiting, %” value ([2]; treatment emergent) of the same molecule?
Answer: The value was “(7.1) %”.

Question: What about the “Treatment emergent AEs, %” value ([2]; until 35 days after dosing) of the same molecule?
Answer: The value was “(60.7) %”.

Question: And the “Overall tolerability in the clinical study” value ([2]; single s.c. dose)?
Answer: The value was “well-tolerated”.

Question: What does the source list for insulin icodec?
Answer: Treatment-emergent BG confirmed hypoglycaemic episodes ([2]; BG < 2.8 mmol/L, PG < 3.1 mmol/L, single s.c. dose, until 35 days after dose): three; Participants positive for anti-icodec antibodies at least once during the study ([2]; assessed following IcoSema and icodec administration): 13 participants; AEs of severity Mild, E [2, 5]: 23; AEs of severity Moderate, E [2, 5]: 6; AEs of severity Severe, E [2, 5]: 1; AEs with outcome Recovered/resolved, E [2, 5]: 30; AEs with outcome Recovering/resolving, E [2, 5]: 0; AEs with relationship to study product Possible, E [2, 5]: 14; AEs with relationship to study product Probable, E [2, 5]: 4; AEs with relationship to study product Unlikely, E [2, 5]: 12; Decreased appetite, E [2, 5]: 3; Gastrointestinal disorders (SOC), E [2, 5]: 5; General disorders and administration site conditions (SOC), E [2, 5]: 2; Headache, E [2, 5]: 5; Metabolism and nutrition disorders (SOC), E [2, 5]: 3; Nausea, E [2, 5]: 0; Nervous system disorders (SOC), E [2, 5]: 5; Serious AEs, E [2, 5]: 1; Vomiting, E [2, 5]: 0; Treatment emergent AEs, E ([2]; number of events, until 35 days after dosing): 30; Participants positive for anti-icodec antibodies cross-reacting to human insulin at least once ([2]; of the anti-icodec antibody positive participants): 12 participants; AEs of severity Mild, % ([2]; treatment emergent): (42.9) %; AEs of severity Moderate, % ([2]; treatment emergent): (17.9) %; AEs of severity Severe, % ([2]; treatment emergent): (3.6) %; AEs with outcome Recovered/resolved, % ([2]; treatment emergent): (53.6) %; AEs with outcome Recovering/resolving, % ([2]; treatment emergent): (0.0) %; AEs with relationship to study product Possible, % ([2]; treatment emergent): (28.6) %; AEs with relationship to study product Probable, % ([2]; treatment emergent): (10.7) %; AEs with relationship to study product Unlikely, % ([2]; treatment emergent): (32.1) %; Decreased appetite, % ([2]; treatment emergent): (10.7) %; Gastrointestinal disorders (SOC), % ([2]; treatment emergent): (14.3) %; General disorders and administration site conditions (SOC), % ([2]; treatment emergent): (7.1) %; Headache, % ([2]; treatment emergent): (14.3) %; Metabolism and nutrition disorders (SOC), % ([2]; treatment emergent): (10.7) %; Nausea, % ([2]; treatment emergent): (0.0) %; Nervous system disorders (SOC), % ([2]; treatment emergent): (14.3) %; Serious AEs, % ([2]; treatment emergent): (3.6) %; Vomiting, % ([2]; treatment emergent): (0.0) %; Treatment emergent AEs, % ([2]; until 35 days after dosing): (53.6) %; Overall tolerability in the clinical study ([2]; single s.c. dose): well-tolerated; Maximum concentration after single dose (Cmax,SD,Icodec), LS mean ([3]; serum, LS mean, N 30/28): 95 nM; Median time to maximum icodec concentration after single dose (tmax,SD,Icodec) ([3]; median): 24 h; Rate of clinically significant or severe hypoglycaemia [4]: < 1 episode per patient-year of exposure

Question: With insulin degludec as the molecule, how does the “Rate of clinically significant or severe hypoglycaemia” value [4] read?
Answer: The value was < 1 episode per patient-year of exposure.
